By apparent Kd is commonly meant the concentration giving half-maximal binding under the conditions of the assay.

Consider 37 sequences from the EternaBench riboswitch data.

The data set has as its system MS2 coat protein. The data set can be described thus: apparent Kd, MS2 coat protein; higher = weaker binding; RNA-MaP array; FMN 200 µM where present. The method, boiled down:
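Green signal was scaled to red-channel RNA signal and control-cluster median Fmax, and the apparent Kd was taken as the median of filtered per-cluster binding-curve fits. The binding series used SNAP-549-labelled MS2 coat protein from 0.7 or 1.5 nM, doubling to 3 µM, on designs transcribed by stalled E. coli RNA polymerase on Illumina sequencing-chip clusters. Each series ran without and then with constant ligand in 100 mM Tris-HCl pH 7.5, 80 mM KCl, 4 mM MgCl2, BSA, DTT, yeast tRNA and Tween-20.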

[1] abbreviates: designed as: ON switch for flavin mononucleotide, no ligand.
Where [2] appears, read: ligand present: flavin mononucleotide, designed as: ON switch for flavin mononucleotide.
The mark [3] stands for this setting: designed as: OFF switch for flavin mononucleotide, no ligand.
[4] abbreviates: ligand present: flavin mononucleotide, designed as: OFF switch for flavin mononucleotide.

On to “GGGCGUAAUACAUGAGGAUCACCCAUGUCAGAAAGGGUAAUCAGAAGGUACUAUUAGAGAAAGAGUAAGGAUAUGAAUACGCCC”, for which the “apparent Kd” value runs as follows: under setting [1], 876 nM; under setting [2], 169 nM.
On to “CAGUCUACAGGAUAUACAUGAGGAUCACCCAUGUAAAUUCACUUUCGGUAGUCUACAUGUAGAAGGGUAGACUG”, for which the “apparent Kd” value was determined as 125 nM under setting [3] and 38.8 nM under setting [4].
In the case of “CUCUUGGCAGGAUAUGCUCUCUUAGACAUGAGGAUCACCCAUGUGCUCAUUCCUUCUUUUGCAGAAGGGCCUUAAC”, the “apparent Kd” value by setting is: under setting [3], 71.4 nM; under setting [4], 52.3 nM.
On the same counts, the results for “GGUUAUUGCAAGGAUAUGCUUUUUUUUGAAAUUGCAGAAGGUGCAACAUGAGGAUCACCCAUGUUGGAUGGGUU” are 166 nM and 125 nM.
For “AGCGAACAUGAGGAUCACCCAUGUGAAAAACAUAGAGGAUAUGUCGCAUGCGUGUAAAAGACAGAAGGCUAUCGCG”, the “apparent Kd” value runs as follows: under setting [1], 71.6 nM; under setting [2], 33.9 nM.
Consider “CUCGUGUUAGGAUAUCGUGGCUGGGCUGGGACGUCCGAUCGCGAGAAGGGACAUGAGGAUCACCCAUGUAAAAC”, for which the “apparent Kd” value is 36.7 nM under setting [3] and 86 nM under setting [4].
On the same counts, the results for “CUUUUGUGAGGAUAUCAGUAGUAAUACAAUAGUAUUACUACUGAGAAGGCACAUGAGGAUCACCCAUGUUCCUU” are 16 nM and 29.5 nM.
Consider “GUUUCGUGAGGAUAUGUGGCUUCGAUCGUGCGAACGAGGCUACAGAAGGCACAUGAGGAUCACCCAUGUUCCUC”, for which the “apparent Kd” value runs as follows: under setting [3], 37.4 nM; under setting [4], 481 nM.
On the same counts, the results for “UUCCGGCGUGUAGGAUAUGGAUCCGAUUAGGAUCCAGAAGGACAUGAGGAUCACCCAUGUACAUGUAAACAGUCAUCACCGGAA” are 6.09 nM and 7.65 nM.
For “AAUAAACAUGAGGAUCACCCAUGUCAGGAUAUGCGUCUAACCUAAUACCAUAGAUACGGCAGAAGGGACUAAUA” the same measures were 50.2 nM and 33.8 nM.
For the sequence “GCCUGCUGGCGAGGAUAUUCUGUGCGGUUUCGGCUCGUGUCUGUUACAUGAGGAUCACCCAUGUGGGAGAAGGUGUCUGUGGCC”, the “apparent Kd” value reads like this: under setting [3], 7.76 nM; under setting [4], 7.28 nM.
On to “UUACAUACAAAGGUACAUGAGGAUCACCCAUGUUUAUUGGGAAGAAGGGUAACAGUACUACAUAUAUAGGAUAUUUCACAAAUG”, for which the “apparent Kd” value amounted to 195 nM under setting [1] and 144 nM under setting [2].
“UAAUAAUUAAGAGGAUAUAUACAACAUGAGGAUCACCCAUGUACCCAUGUAGUAGAAGGCUUAUUUUUAUUUAAUAAUAUAAUU”: the “apparent Kd” value reads like this: under setting [1], 122 nM; under setting [2], 40.1 nM.
Consider “UAGUAUAAGGGCAUUAAACAUGAGGAUCACCCAUGUACGAUAGAGGAUAUGCAUUUCAGUUUAGAGUAGAAGGUUAGAGAAUAU”, for which the “apparent Kd” value reads like this: under setting [3], 39.1 nM; under setting [4], 47.4 nM.
With “CUCGUGUCAGGAUAUGGAAGGCCGUUUGAUUAACGAGGGUACUAGAAGGGACAUGAGGAUCACCCAUGUAAAAA”, the “apparent Kd” value runs as follows: under setting [3], 37.7 nM; under setting [4], 57.6 nM.
Regarding “AGCUACGUUUCGUAGCAGCUAGGUGAGGAUAUCCUUUACAUGAGGAUCACCCAUGUAUAGCCAUGGGAGAAGGCGCCUAGAAAG”, the “apparent Kd” value under setting [1] was determined as 181 nM and the “apparent Kd” value under setting [2] was found to be 16.9 nM.
As to “GGUUGUCAUAGUCAUCCUUUACGUACAUGAGGAUCACCCAUGUAGGAUAUGCUACUCAAAGAGUAGCAGAAGGGCGUGUGUCUU”, the “apparent Kd” value under setting [3] is 23.1 nM and the “apparent Kd” value under setting [4] turned out to be 25.5 nM.
“CCUUACACCGAGAAGGGCACGUAUUGAAGAGGGUGCCAGGAACAUCACAUGAGGAUCACCCAUGUGCAGGAUAUCGGCAGGAAC”: the “apparent Kd” value is, setting by setting: under setting [3], 9.78 nM; under setting [4], 22.3 nM.
As for “AGGUAACAUGAGGAUCACCCAUGUCAGGAUAUCAGUAAGAUGAGAAUAGAGUAGAGUAUGAGAAGGGACUAUAU”, the “apparent Kd” value stood at 43.6 nM under setting [3] and 32.3 nM under setting [4].
Regarding “GUGGUUGUCGUAGGAUAUGUAGGAUAUUCCUACAUGAGGAUCACCCAUGUUCGCAUGGAAGAAGGACAGAAGGACGAUGACCAG”, the “apparent Kd” value reads like this: under setting [1], 801 nM; under setting [2], 22.7 nM.
Regarding “AUAUCCGAAGCAGGAUAUCGACGAGGUGUCGAGGUAGAGCGUAUUCACAUGAGGAUCACCCAUGUCGAGAAGGGCUACAGGAUA”, the “apparent Kd” value runs as follows: under setting [3], 56.5 nM; under setting [4], 15.9 nM.
As for “UUUAUUUUGCAAGGAUAUGUUUAAUUUUAGUUUCCUUACACAUGAGGAUCACCCAUGUUAUACUUACAGAAGGUGCAUAAUUUU”, the “apparent Kd” value by setting is: under setting [3], 173 nM; under setting [4], 94.6 nM.
Take “AAUAGGCGAGGAUAUACAUGAGGAUCACCCAUGUAAGUAAGCCUGGCUGAAACUGAAUGUAGAAGGCGCAAUAA”: the “apparent Kd” value was 17.6 nM under setting [3] and 58.5 nM under setting [4].
On the same counts, the results for “AACAGUACAGGAUAUACAUGAGGAUCACCCAUGUGAGAAUUAAGUGGCGUACCACUAUGUAGAAGGGUACUGGA” are 103 nM and 225 nM.
For “CUAAUGUGAGGAUAUGGUGUUGAUCACAGGAAGGAGAUUCUCCAGAAGGCACAUGAGGAUCACCCAUGUAGUGA” the same measures were 163 nM and 142 nM.
On the same counts, the results for “AUCAGCUCGUCAGGAUAUACGUCACUGCGUCAGCAGUGUAGUAAGAUCACAUGAGGAUCACCCAUGUAGAAGGGACGAGCUGAU” are 5.55 nM and 12 nM.
As for “CAGCGCUGUCGAGAGGAUAUGCUGUGAUGGACAUGAGGAUCACCCAUGUUAGCGAUAGCAUUACUGUAGAAGGCUCUACAGCUGC”, the “apparent Kd” value is 13.4 nM under setting [1] and 12.8 nM under setting [2].
On to “CUUUAGUGAGGAUAUGUGGCUUCGAUCGUGAGAUCGAGGCUACAGAAGGCACAUGAGGAUCACCCAUGUUCCUU”, for which the “apparent Kd” value by setting is: under setting [3], 14.5 nM; under setting [4], 32.9 nM.
On the same counts, the results for “UGCUAGAACCUAGGAUAUCCUAGGUUGGUGGUGCUUGGUGACCGGACAUGAGGAUCACCCAUGUAGGAGAAGGAGGUUGCUAAG” are 37.8 nM and 41.2 nM.
Turning to “GUGGAGUACGUAGGAUAUGUAGGAUAUUCCUACAUGAGGAUCACCCAUGUAAGCAUGGAAGAAGGACAGAAGGACGUGCUCCAG”, the “apparent Kd” value was 231 nM under setting [1] and 12.1 nM under setting [2].
For “UUGGACGUCGUAGGAUAUGUAGGAUAUUCCUACAUGAGGAUCACCCAUGUUGACAUGGAAGAAGGACAGGAGGACGAUGUCCAU” the same measures were 346 nM and 7.82 nM.
Take “GGAUGACAAAGUCAUCCAAUUCGAACAUGAGGAUCACCCAUGUAGGAUAUGGUACUCAAAGAGUACCAGAAGGACAUGUGCUUU”: the “apparent Kd” value is, setting by setting: under setting [3], 38.1 nM; under setting [4], 145 nM.
Turning to “CGGGCUGCUGUGAGGAUAUGCCUGUGGGUGCGUGGGUAGAAGGCACAUGAGGAUCACCCAUGUCCUGCAGCUCG”, the “apparent Kd” value under setting [4] was found to be 717 nM.
Consider “UAUUUACAUGAGGAUCACCCAUGUUAGGAUAUGUUUCUAUCGUCGAAAGAUGAUAUUUGCAGAAGGGACUUUAU”, for which the “apparent Kd” value runs as follows: under setting [3], 27.6 nM; under setting [4], 25.1 nM.
For “UAGUAUAAGGGCAUUAAACAUGAGGAUCACCCAUGUACGAUAGAGGAUAUGCAUUUCAGUUGAGAGUAGAAGGUUAGAGAAGGG”, the “apparent Kd” value reads like this: under setting [3], 44.5 nM; under setting [4], 46.3 nM.
On the same counts, the results for “GCGCGCGCCGCAGGAUAUGGUUUGUUCGUUGAACCAGAAGGGCGACAUGAGGAUCACCCAUGUACAUGAGGAUCACCCAUGUGC” are 59.2 nM and 51 nM.
“GUCUUAUUACAGAAGGUGUUUUACAUGAGGAUCACCCAUGUUUUAAUGUUUAAAUUUGAUAUUUACAAGGAUAUGUACUAAUCU”: the “apparent Kd” value is 27.7 nM under setting [1] and 19.4 nM under setting [2].
